Each structure is given as a SMILES string.

The values that follow come from ChEMBL document CHEMBL1123541, “Preparation and antitumor activity of 7-substituted 1,2-aziridinomitosenes” (J Med Chem, 1986).

Data set [1] has as its system Mus musculus. Nature of the data set: Average weight change of BDF1 female mice at a dose of 1.6 mg/kg per injection. Type of data set: functional. The method in brief:
(§1)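 BDF1 female mice implanted ip with 10^6 ascites leukemia cells, then given the aziridinomitosene on day 1 only, six mice per dose. Average weight change is the weight difference between the treated and control groups.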

In data set [2] the test system is P388. Briefly: Compound was tested for antitumor activity against P388 Murine leukemia in BDF1 female mice at a dose of 0.8 mg/kg per injection. The format is functional, Mus musculus. The method in brief:
(§2)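 P388 ascites cells (10^6) implanted ip into BDF1 female mice. Aziridinomitosene given on day 1 only, six mice per dose; ten saline-treated mice on day 1 only as controls. Read-out is median survival time in days, %T/C = MST treated/MST control × 100, with 125 taken as significant. Mitomycin C run as a positive control at its optimal dose.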

Data set [3] deals with Mus musculus. Briefly: Average weight change of BDF1 female mice at a dose of 6.4 mg/kg per injection. The format is functional. The method in brief: as §1
In data set [4] the test system is P388. Nature of the data set: Compound was tested for antitumor activity against P388 Murine leukemia in BDF1 female mice at a dose of 3.2 mg/kg per injection. The format is functional, Mus musculus. In short, it runs like this:
as §2

The nature of data set [5]: Partition coefficient (logP). The format is physicochemical. The conditions noted are these: octanol/water.
Data set [6] relates to Mus musculus. Briefly: Average weight change of BDF1 female mice at a dose of 12.8 mg/kg per injection. Type of data set: functional. The method in brief: as §1
For data set [7], the system named is P388. Nature of the data set: Compound was tested for antitumor activity against P388 Murine leukemia in BDF1 female mice at a dose of 6.4 mg/kg per injection. The format is functional, Mus musculus. In short, it runs like this:
as §2

In data set [8] the test system is Mus musculus. Nature of the data set: Average weight change of BDF1 female mice at a dose of 3.2 mg/kg per injection. Type of data set: functional. In short, it runs like this:
as §1

The subject of data set [9] is P388. Nature of the data set: Minimum effective dose determined against P-388 Murine leukemia in BDF1 female mice. The format is functional. The conditions noted are these: Mus musculus, read-out: MED.
The subject of data set [10] is P388. Briefly: Compound was tested for antitumor activity against P388 Murine leukemia in BDF1 female mice at a dose of 12.8 mg/kg per injection. Type of data set: functional, Mus musculus. Set-up: unit not given here. The method in brief:
as §2

Data set [11] relates to Mus musculus. Briefly: Average weight change of BDF1 female mice at a dose of 0.8 mg/kg per injection. Type of data set: functional. In short, it runs like this: as §1
In data set [12] the test system is P388. Briefly: Compound was tested for antitumor activity against P388 Murine leukemia in BDF1 female mice at a dose of 1.6 mg/kg per injection (MST treated / MST control x 100). Type of data set: functional, Mus musculus. The method in brief:
as §2

Data set [13] deals with Mus musculus. Briefly: Average weight change of BDF1 female mice at a dose of 51.2 mg/kg per injection. The format is functional. The method in brief:
as §1

In data set [14] the test system is P388. Nature of the data set: Compound was tested for antitumor activity against P388 Murine leukemia in BDF1 female mice at a dose of 3.2 mg/kg per injection (MST treated / MST control x 100). The format is functional, Mus musculus. The method in brief: as §2
In data set [15] the test system is P388. Briefly: Compound was tested for antitumor activity against P388 Murine leukemia in BDF1 female mice at a dose of 1.6 mg/kg per injection. The format is functional, Mus musculus. The method in brief: as §2
In data set [16] the test system is Mus musculus. Briefly: Average weight change of BDF1 female mice at a dose of 25.6 mg/kg per injection. Type of data set: functional. In short, it runs like this: as §1
Data set [17] has as its system P388. Nature of the data set: Compound was tested for antitumor activity against P388 Murine leukemia in BDF1 female mice at a dose of 0.4 mg/kg per injection. Type of data set: functional, Mus musculus. In short, it runs like this:
as §2

Data set [18] has as its system P388. Nature of the data set: Compound was tested for antitumor activity against P388 Murine leukemia in BDF1 female mice at a dose of 0.2 mg/kg per injection. Type of data set: functional, Mus musculus. The method in brief: as §2
Data set [19] has as its system P388. Nature of the data set: Compound was tested for antitumor activity against P388 Murine leukemia in BDF1 female mice at a dose of 25.6 mg/kg per injection. The format is functional, Mus musculus. The method in brief: as §2
In data set [20] the test system is Mus musculus. Nature of the data set: Average weight change of BDF1 female mice at a dose of 24 mg/kg per injection. Type of data set: functional. The method in brief:
as §1

For data set [21], the system named is Mus musculus. Briefly: Average weight change of BDF1 female mice at a dose of 48 mg/kg per injection. Type of data set: functional. The method in brief: as §1
Data set [22] relates to L1210. Briefly: Compound was tested for antitumor activity against L-1210 Murine leukemia in BDF1 female mice at a dose of 12 mg/kg per injection. The format is functional, Mus musculus. The method in brief:
(§3)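 L-1210 run per NCI protocol. 10^6 ascites cells implanted ip into BDF1 female mice. Aziridinomitosene given on day 1 only, six mice per dose, with a control group of 36 mice. Median survival time in days is recorded, and %T/C = MST treated/MST control × 100, with 125 taken as significant.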

Data set [23] has as its system L1210. Nature of the data set: Compound was tested for antitumor activity against L-1210 Murine leukemia in BDF1 female mice at a dose of 24 mg/kg per injection. Type of data set: functional, Mus musculus. In short, it runs like this: as §3
Data set [24] deals with Mus musculus. Briefly: Average weight change of BDF1 female mice at a dose of 6 mg/kg per injection. Type of data set: functional. In short, it runs like this: as §1
Data set [25] concerns L1210. Nature of the data set: Compound was tested for antitumor activity against L-1210 Murine leukemia in BDF1 female mice at a dose of 48 mg/kg per injection. Type of data set: functional, Mus musculus. The method in brief: as §3
The test system of data set [26] is P388. Nature of the data set: Compound was tested for antitumor activity against P388 Murine leukemia in BDF1 female mice at a dose of 51.2 mg/kg per injection (MST treated / MST control x 100). The format is functional, Mus musculus. In short, it runs like this:
as §2

The test system of data set [27] is Mus musculus. Nature of the data set: Average weight change of BDF1 female mice at a dose of 12 mg/kg per injection. Type of data set: functional. The method in brief: as §1
In data set [28] the test system is P388. Nature of the data set: Compound was tested for antitumor activity against P388 Murine leukemia in BDF1 female mice at a dose of 25.6 mg/kg per injection (MST treated / MST control x 100). Type of data set: functional, Mus musculus. In short, it runs like this: as §2
The test system of data set [29] is L1210. Nature of the data set: Compound was tested for antitumor activity against L-1210 Murine leukemia in BDF1 female mice at a dose of 6 mg/kg per injection. Type of data set: functional, Mus musculus. In short, it runs like this: as §3

In the case of `COC1=C(C)C(=O)c2c(c(COC(N)=O)c3n2CC2C3N2C)C1=O` (configuration not stated), the Weight change in the data set with Mus musculus [1] is on record as -0.2 g; in the data set on Mus musculus [3], -0.3 g; with Mus musculus [6], -1.7 g; in the data set on Mus musculus [8] it was 0.5 g; with Mus musculus [11], 0.8 g. Besides, the MST is 150 days in the data set on P388 [2], 188 days with P388 [4], 213 days in the data set on P388 [7] and 213 with P388 [10]. Besides, in [5], the logP is 1.28. For the same compound, the minimal effective dose in the data set with P388 [9] turned out to be 0.8 mg/kg. Besides, in the data set with P388 [12], the T/C amounted to 156%.

Turning to `CC1=C(N2CC2C)C(=O)c2c(COC(N)=O)c3n(c2C1=O)CC1C3N1C` (configuration not stated), the Weight change is 0 g in the data set on Mus musculus [1]; -1.3 g in the data set with Mus musculus [13]; -0.4 g in the data set with Mus musculus [3]; -0.5 g in the data set with Mus musculus [6]; 0 g in the data set on Mus musculus [8]; -1 g in the data set on Mus musculus [16]. The MST in the data set with P388 [2] turned out to be 125 days; in the data set with P388 [15] it was 156 days; in the data set on P388 [7] it was 194 %T/C; in the data set with P388 [10], 238; with P388 [17] it was 138 days. The T/C was 163% in the data set on P388 [14] and 125% in the data set with P388 [18]. Also, in data set [5], the logP was 1.23. The minimal effective dose in the data set on P388 [9] came out at 0.2 mg/kg.

For `COC1=C(C)C(=O)c2c(c(COC(N)=O)c3n2CC2NC32)C1=O` (configuration not stated), the Weight change in the data set with Mus musculus [3] was 0 g; in the data set on Mus musculus [6], -0.8 g; with Mus musculus [8], -0.4 g; with Mus musculus [16] it was -0.4 g. Further, the T/C with P388 [14] is given as 122%. The logP in [5] was 0.87. The MST with P388 [19] was found to be 167 % T/C; in the data set with P388 [7], 122 %T/C; with P388 [10], 139. Moreover, the minimal effective dose in the data set with P388 [9] is 12.8 mg/kg.

For `CC1=C(N2CC2)C(=O)c2c(COC(N)=O)c3n(c2C1=O)CC1NC31` (configuration not stated), the Weight change in the data set with Mus musculus [1] is 1 g; with Mus musculus [20] it was -2.6 g; in the data set on Mus musculus [21], -4.2 g; in the data set with Mus musculus [6], 0.9 g; in the data set on Mus musculus [24] it was -0.4 g; with Mus musculus [8] it was 1 g. In addition, the Weight change is listed as -0.4 g in the data set on Mus musculus [16], -1.3 g in the data set with Mus musculus [27] and 0.9 g in the data set with Mus musculus [11]. Besides, the MST is 111 days in the data set with P388 [2], 120 days in the data set with L1210 [23], 131 days in the data set with L1210 [25] and 172 in the data set on P388 [10]. For the same compound, the % T/C with L1210 [22] was found to be 122%; in the data set on L1210 [29], 118%. The figures for the T/C in the data set on P388 [14], with P388 [26] and in the data set with P388 [28] were 144%, 206% and 189%, respectively. In [5], this compound had a lipophilicity (logP) of 0.3. For the same compound, in the data set with P388 [9], the minimal effective dose is 1.6 mg/kg.

For orientation: logP means a log measure of how a compound divides between an organic and an aqueous phase. As a reminder, the T/C is the result in the treated group divided by that in the control group, in per cent.
